Most compounds without a hit are left out; they make up all but 5.2% or so of the library.
WNV protease inh: inhibitors of West Nile virus NS2B-NS3 protease | WNV NS2B-NS3 protease, fluorogenic substrate Ex360/Em465; active compounds read low | 65,000 compounds, 0.18% hits | z-score (concentration not given with the values); in the data active means z-score below about -3
Target sequence (P06935 1371-1501 limits assumed): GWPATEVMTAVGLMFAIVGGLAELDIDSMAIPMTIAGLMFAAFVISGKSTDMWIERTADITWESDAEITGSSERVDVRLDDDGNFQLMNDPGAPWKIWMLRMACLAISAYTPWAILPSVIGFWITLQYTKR
Target sequence (P06935 1502-1679 limits assumed): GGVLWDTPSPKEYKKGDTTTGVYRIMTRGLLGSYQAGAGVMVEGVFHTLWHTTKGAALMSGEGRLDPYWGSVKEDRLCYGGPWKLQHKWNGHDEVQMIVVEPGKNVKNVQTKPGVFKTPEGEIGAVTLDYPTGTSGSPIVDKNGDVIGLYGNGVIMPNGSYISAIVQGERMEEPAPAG
tolC growth inh: growth inhibitors of E. coli BW25113 tolC mutant; OD615; growth inhibition, % at 10 µM (by protocol); 65,000 compounds, 2.2% hits; AID 573;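 active means growth inhibition at or above a cutoff equal to the mean over every tested compound plus 3 SD, cut at about 60% in these data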;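 further: growth measured after 20 h incubation at 37 °C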
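Test system – E. coli BW25113 ΔtolC::kan, tolC deletion mutant strain · Detection – OD at 615 nm · Buffer or medium – LB with kanamycin 50 µg/mL · Times – 20 h compound exposure of bacteria at 37 °C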
M1 ag: agonists of M1 muscarinic receptor; CHO-M1 cells, Fluo-4 calcium fluorescence, agonist mode; active compounds read high; B-score at 10 µM; 64,000 compounds, 3% hits; AID 626;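 active means fluorescence rise, raw or as B-score row- and column-corrected plate score, outside the 99.7% band of its plate's samples, either direction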
E coli WT exp: growth inhibitors of E. coli BW25113 wild type | OD600 absorbance | 98,000 compounds, 0.15% hits | growth inhibition, % at 100 µM;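 active means growth inhibition above about 50% at one test dose, limit read from the data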;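 further: growth measured after 20 h incubation at 37 °C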
AP ELISA ortho: alternative pathway complement inhibition, orthogonal assay. Human serum alternative complement pathway, LPS-coated ELISA, C3 deposition; tested in compound mixtures. inhibition, % at 5 µM. 62,000 compounds, 0.08% hits;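 active means inhibition above 30% in each of the two pooled mixtures holding the compound, so the lower value exceeds 30%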;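 further: 0% = serum in Mg-EGTA without compound and 100% = EDTA serum blank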
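Assay system: human serum alternative complement pathway, C3 deposition on LPS-coated wells; Dosing: 5 µM per compound in ten-compound mixtures; Detection: Anti-C3 ELISA, OD 450 nm; Buffer or medium: Mg2+-EGTA GVB++ buffer containing human serum at 1:15 dilution; Timing: 1 h at 37 °C; Replication: two different pools per compound.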
M1 antagonist: blocks the rat M1 muscarinic receptor response to acetylcholine | P08482 | CHO-M1 cells, Fluo-4 calcium, ACh EC80 antagonist mode; active compounds read low | B-score at 10 µM | 64,000 compounds, 3.4% hits | AID 628;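 active means calcium fluorescence response, raw or row-and-column corrected B-score, differing from the plate sample mean either way at a set confidence level, mostly lower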
Active calls of the source: *.

What do the screens show for `Nc1cc(N)cc(-c2nc3ccccc3o2)c1`?
WNV protease inh: 0.03; tolC growth inh: -9.3; M1 ag: 0.5; AP ELISA ortho: -12.5; M1 antagonist: 0.0122

What do the screens show for `Cc1n[nH]c(C)c1S(=O)(=O)N(CC(=O)Nc1ccc2c(c1)OCCO2)c1ccc(C(C)C)cc1`?
WNV protease inh: -0.91; tolC growth inh: 65.9*; M1 ag: 0.0885; E coli WT exp: -3.0; AP ELISA ortho: 10.0; M1 antagonist: -0.0349

What do the screens show for `CCSc1nnc(NC(=O)NC(CC)(C(F)(F)F)C(F)(F)F)s1`?
WNV protease inh: -0.59; tolC growth inh: 20.9; M1 ag: 5*; E coli WT exp: 16.0; M1 antagonist: -1.39*

What do the screens show for `COc1cccc(-c2nc(-c3ccccn3)no2)c1`?
E coli WT exp: 13.0

How did CCCOc1ccc2oc(=O)c3c(c2c1)CCCN3C(=O)CN1CCc2ccccc2C1 do in these assays?
WNV protease inh: 0.65; tolC growth inh: 76.7*; M1 ag: 0.354; E coli WT exp: -2.0; AP ELISA ortho: 4.4; M1 antagonist: -0.552

Results for CC1(c2ccccc2)NC(=O)N(CC(=O)NC(=O)NC2CCCC2)C1=O (stereo not given) ?
WNV protease inh: -0.88; tolC growth inh: -6.3; M1 ag: -0.0833; E coli WT exp: 2.0; AP ELISA ortho: 16.8; M1 antagonist: 0.739

How did Cc1cccc(-n2ncc3c(N4CCCC4)ncnc32)c1 do in these assays?
WNV protease inh: 0.11; tolC growth inh: 2.7; M1 ag: -0.0462; M1 antagonist: -0.0185

What do the screens show for `Cc1ccc(S(=O)(=O)N(Cc2ccc(F)cc2)Cc2ccco2)cc1`?
WNV protease inh: -1.04; tolC growth inh: 66.4*; M1 ag: -0.0539; E coli WT exp: 0.0; AP ELISA ortho: 18.4; M1 antagonist: -0.475

What do the screens show for `Cc1ccc(NC(C)c2cc(Cl)ccc2O)cc1` (stereo not given)?
E coli WT exp: 8.0

What do the screens show for `Cc1onc(-c2ccccc2Cl)c1C(=O)NCCn1c(C)cc2ccccc21`?
WNV protease inh: -0.56; tolC growth inh: 18.0; M1 ag: -0.357; AP ELISA ortho: 8.2; M1 antagonist: 0.241

Results for CCc1nc(OCCN(CC)CC)c2oc3ccccc3c2n1 ?
WNV protease inh: -0.36; tolC growth inh: -9.1; M1 ag: -0.0568; E coli WT exp: -6.0; AP ELISA ortho: 13.1; M1 antagonist: -0.848

What do the screens show for `O=C(CSc1nnc(Cc2ccccc2)n1C1CCCCC1)N1CCOCC1`?
WNV protease inh: -0.69; tolC growth inh: -4.9; M1 ag: 0.852; E coli WT exp: 12.0; AP ELISA ortho: -0.3; M1 antagonist: 1.12*

Results for COCCCNS(=O)(=O)c1ccc(S(=O)(=O)N2CCCC2)cc1 ?
E coli WT exp: -1.0

How did CC(C)c1ccc(O)c(NC(=O)c2ncn[nH]2)c1 do in these assays?
WNV protease inh: 0.41; tolC growth inh: -1.6; M1 ag: 0.204; E coli WT exp: 2.0; AP ELISA ortho: 3.2; M1 antagonist: 2.26*

How did Cc1nnc(NC(=O)c2ccc(S(=O)(=O)N3CCCCCC3)cc2)o1 do in these assays?
WNV protease inh: -0.74; tolC growth inh: 56.0; M1 ag: -0.0656; E coli WT exp: 0.0; AP ELISA ortho: 14.3; M1 antagonist: -0.703

What do the screens show for `O=C(Nc1nnc(-c2ccc(F)cc2)o1)c1ccco1`?
WNV protease inh: -0.39; tolC growth inh: 76.9*; M1 ag: -0.364; AP ELISA ortho: 17.8; M1 antagonist: -0.993

What do the screens show for `Brc1ccccc1Cn1c(-c2cncs2)nc2ccccc21`?
WNV protease inh: -0.26; tolC growth inh: 62.4*; M1 ag: 0.776; E coli WT exp: -1.0; AP ELISA ortho: 11.6; M1 antagonist: -0.436

What do the screens show for `Cn1cc(C(=O)NCN2CCCCC2)c2ccccc21`?
WNV protease inh: -6.57*; tolC growth inh: 12.2; M1 ag: -0.902; E coli WT exp: 4.0; AP ELISA ortho: 4.0; M1 antagonist: 0.0178

How did CCCCOc1ccc(C2C3CN(C(=O)OCC)CC=C3C(C#N)=C(N)C2(C#N)C#N)cc1OC (stereo not given) do in these assays?
WNV protease inh: -0.05; tolC growth inh: 5.1; M1 ag: -0.632; E coli WT exp: -10.0; AP ELISA ortho: 7.1; M1 antagonist: 0.0436

What do the screens show for `COc1ccccc1NC(=O)c1cc2n(n1)C(C(F)(F)F)CC(c1ccc3c(c1)OCO3)N2` (stereo not given)?
WNV protease inh: -0.78; tolC growth inh: 47.5; M1 ag: -0.282; E coli WT exp: -6.0; AP ELISA ortho: 11.4; M1 antagonist: 0.803*

Results for CCN(CC)c1nc(N)c2c(N)nc3c(c2c1C#N)CC(c1ccccc1)O3 (stereo not given) ?
WNV protease inh: -0.24; tolC growth inh: 76.0*; M1 ag: -0.531; E coli WT exp: -4.0; AP ELISA ortho: 11.7; M1 antagonist: 2.16*

How did Cc1cc(C)c2c(n1)nn1c(NCCCn3ccnc3)cc(C)nc21 do in these assays?
WNV protease inh: 0.27; tolC growth inh: -33.7; M1 ag: 0.257; AP ELISA ortho: 9.3; M1 antagonist: -3.26*

What do the screens show for `COc1cccc(NC(=O)CSc2nc3n[nH]c(C)c3c(=N)n2-c2cccc(OC)c2)c1`?
WNV protease inh: -3.15*; tolC growth inh: 30.9; M1 ag: -0.377; E coli WT exp: -2.0; M1 antagonist: 0.459

How did CSC1=NCCN1C(=O)c1c(-c2ccccc2Cl)noc1C do in these assays?
WNV protease inh: -0.09; tolC growth inh: -9.6; M1 ag: -0.149; E coli WT exp: 1.0; AP ELISA ortho: 5.6; M1 antagonist: 0.199

How did COc1ccc(CN(C(=O)CN2C(=O)C(C)Oc3ccccc32)C2CCCC2)c(OC)c1 (stereo not given) do in these assays?
WNV protease inh: -0.76; tolC growth inh: 67.0*; M1 ag: 0.0587; E coli WT exp: -6.0; AP ELISA ortho: 16.3; M1 antagonist: -0.739

How did O=C(CSc1nnc(COc2ccc3c(c2)CCCC3)o1)Nc1ccc(F)cc1 do in these assays?
WNV protease inh: -0.3; tolC growth inh: -1.2; M1 ag: -0.0892; E coli WT exp: -7.0; AP ELISA ortho: 19.9; M1 antagonist: -0.801

Results for CC(=O)c1c(C)[nH]c(C(=O)NCc2ccccc2)c1C ?
E coli WT exp: -4.0

What do the screens show for `O=C(c1ccco1)N1CCN(C(c2ccccc2Cl)c2nnnn2Cc2ccco2)CC1` (stereo not given)?
WNV protease inh: -1.06; tolC growth inh: 4.0; M1 ag: 11.8*; E coli WT exp: 2.0; AP ELISA ortho: 16.6; M1 antagonist: -0.627

Results for COC(=O)c1c(NC(=O)CCc2ccc(C)o2)sc(C)c1C ?
WNV protease inh: 0.15; tolC growth inh: 61.4*; M1 ag: -1.61; E coli WT exp: 1.0; AP ELISA ortho: 7.5; M1 antagonist: -0.0796

Results for Cc1onc(-c2ccccc2Cl)c1C(=O)N1CCc2ccccc2C1 ?
E coli WT exp: 7.0

Results for Cc1ccnc(SCCn2c(Br)nc3c2c(=O)n(C)c(=O)n3C)n1 ?
WNV protease inh: 1.15; tolC growth inh: -6.4; M1 ag: 2.1; AP ELISA ortho: -6.1; M1 antagonist: -0.151

What do the screens show for `CC1(C)C(=O)OC(c2cc(Br)ccc2O)C(C)(C)C1=O` (stereo not given)?
WNV protease inh: -0.21; tolC growth inh: 63.3*; M1 ag: 2.46; AP ELISA ortho: -0.3; M1 antagonist: -1.53

Screening results as filed in PubChem.
